Experimental data as given in ChEMBL document CHEMBL1122744, “2-Chloroethyl (methylsulfonyl)methanesulfonate and related (methylsulfonyl)methanesulfonates. Antineoplastic activity in vivo” (J Med Chem, 1984).

What was measured:
[1] = Ratio of number of 30-day survivors to the total treated mice at dose 50 mg/kg in exp6; 3/6; assay type: functional
Mus musculus [2] = test: Median survival time of the untreated control groups, in which there are no 30-day survivors at dose 33 mg/kg in exp2; assay type: functional
[3] = Ratio of number of 60-day survivors to the total treated mice at dose 50 mg/kg in exp4; 6/6; assay type: functional
[4] = Ratio of number of 60-day survivors to the total treated mice at dose 50 mg/kg in exp8; 2/6; assay type: functional
[5] = Ratio of number of 60-day survivors to the total treated mice at dose 50 mg/kg in exp1; 2/6; assay type: functional
Mus musculus [6] = test: Median survival time of the treated control groups, in which there are no 30-day survivors at dose 33 mg/kg in exp6; assay type: functional
Mus musculus [7] = test: Median survival time of the untreated control groups, in which there are no 30-day survivors at dose 50 mg/kg in exp6; assay type: functional
[8] = Ratio of median survival times for non-survivors at dose 100 mg/kg in exp8*-toxic; assay type: functional
In short: (§1)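 Mice were inoculated ip with 10^6 P388 leukemia cells on day 0. Groups of six (occasionally five) were dosed ip qd on days 1–5 with fresh suspensions; 30 mice served as untreated controls. Deaths were recorded daily up to day 60. T/C% compares the median survival of treated non-survivors (<60 days) with the control median. Medians used grouped data when there were no 30-day survivors, otherwise ungrouped data. t = toxic.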

Mus musculus [9] = test: Median survival time of the treated control groups, in which there are no 30-day survivors at dose 22 mg/kg in exp7; assay type: functional
Mus musculus [10] = test: Change in weight by day 5, obtained by subtracting treated groups of animals minus control groups of animals at dose 22 mg/kg in exp4.
Mus musculus [11] = test: Change in weight by day 5, obtained by subtracting treated groups of animals minus control groups of animals at dose 50 mg/kg in exp2.; assay type: functional
In short: (§2)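 Mice were inoculated ip with 10^6 P388 leukemia cells on day 0 and weighed 19–22 g that day. Compound was given ip once daily on days 1–5, within about 5 min of preparing the solution or suspension, to groups of six (occasionally five). Thirty inoculated untreated mice served as controls. The value is the average weight change of treated mice minus that of controls on day 5.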

Mus musculus [12] = test: Median survival time of the untreated control groups, in which there are no 30-day survivors at dose 33 mg/kg in exp3; assay type: functional
Mus musculus [13] = test: Change in weight by day 5, obtained by subtracting treated groups of animals minus control groups of animals at dose 50 mg/kg in exp6; assay type: functional; in short: as §2
Mus musculus [14] = test: Change in weight by day 5, obtained by subtracting treated groups of animals minus control groups of animals at dose 22 mg/kg in exp3.; assay type: functional; in short: as §2
Mus musculus [15] = test: Change in weight by day 5, obtained by subtracting treated groups of animals minus control groups of animals at dose 100 mg/kg in exp1; assay type: functional; in short: as §2
Mus musculus [16] = test: Median survival time of the untreated control groups, in which there are no 30-day survivors at dose 33 mg/kg in exp7; assay type: functional
Mus musculus [17] = test: Median survival time of the untreated control groups, in which there are no 30-day survivors at dose 22 mg/kg in exp6; assay type: functional
Mus musculus [18] = test: Median survival time of the untreated control groups, in which there are no 30-day survivors at dose 50 mg/kg in exp1; assay type: functional
Mus musculus [19] = test: Median survival time of the untreated control groups, in which there are no 30-day survivors at dose 22 mg/kg in exp7; assay type: functional
[20] = Ratio of median survival times for non-survivors at dose 150 mg/kg in exp2; t= toxic; assay type: ADME, organism-based; design: dose 150 mg/kg; conditions: in vivo; in short: as §1
Mus musculus [21] = test: Median survival time of the treated control groups, in which there are no 30-day survivors at dose 100 mg/kg in exp8; assay type: functional
Mus musculus [22] = test: Median survival time of the treated control groups, in which there are no 30-day survivors at dose 33 mg/kg in exp7; assay type: functional
Mus musculus [23] = test: Mortality by day 5 expressed as number of mice died to the total treated at dose 200 mg/kg in exp8; 6/6; assay type: ADME, organism-based; design: dose 200 mg/kg; conditions: in vivo
Mus musculus [24] = test: Median survival time of the untreated control groups, in which there are no 30-day survivors at dose 50 mg/kg in exp5; assay type: functional
Mus musculus [25] = test: Median survival time of the treated control groups, in which there are no 30-day survivors at dose 33 mg/kg in exp5; assay type: functional
Mus musculus [26] = test: Mortality by day 5 expressed as number of mice died to the total treated at dose 100 mg/kg in exp1; 1/6; assay type: ADME, organism-based; design: dose 100 mg/kg; conditions: in vivo
Mus musculus [27] = test: Change in weight by day 5, obtained by subtracting treated groups of animals minus control groups of animals at dose 22 mg/kg in exp7; assay type: functional; in short: as §2
Mus musculus [28] = test: Median survival time of the untreated control groups, in which there are no 30-day survivors at dose 100 mg/kg in exp2; assay type: functional
[29] = Ratio of median survival times for non-survivors at dose 33 mg/kg in exp2; assay type: functional
Mus musculus [30] = test: Mortality by day 5 expressed as number of mice died to the total treated at dose 33 mg/kg in exp3; 0/5; assay type: ADME, organism-based; design: dose 33 mg/kg; conditions: in vivo
Mus musculus [31] = test: Median survival time of the untreated control groups, in which there are no 30-day survivors at dose 33 mg/kg in exp6; assay type: functional
Mus musculus [32] = test: Mortality by day 5 expressed as number of mice died to the total treated at dose 50 mg/kg in exp4; 0/6; assay type: ADME, organism-based; design: dose 50 mg/kg; conditions: in vivo
Mus musculus [33] = test: Mortality by day 5 expressed as number of mice died to the total treated at dose 15 mg/kg in exp3; 0/5; assay type: ADME, organism-based; design: dose 15 mg/kg; conditions: in vivo
Mus musculus [34] = test: Median survival time of the untreated control groups, in which there are no 30-day survivors at dose 100 mg/kg in exp8; assay type: functional
[35] = Ratio of median survival times for non-survivors at dose 50 mg/kg in exp5; assay type: functional
Mus musculus [36] = test: Median survival time of the treated control groups, in which there are no 30-day survivors at dose 15 mg/kg in exp3; assay type: functional
Mus musculus [37] = test: Median survival time of the treated control groups, in which there are no 30-day survivors at dose 33 mg/kg in exp3; assay type: functional
Mus musculus [38] = test: Mortality by day 5 expressed as number of mice died to the total treated at dose 15 mg/kg in exp4; 0/6; assay type: ADME, organism-based; design: dose 15 mg/kg; conditions: in vivo
[39] = Ratio of median survival times for non-survivors at dose 22 mg/kg in exp6; assay type: functional
Mus musculus [40] = test: Mortality by day 5 expressed as number of mice died to the total treated at dose 33 mg/kg in exp5; 0/6; assay type: ADME, organism-based; design: dose 33 mg/kg; conditions: in vivo
Mus musculus [41] = test: Mortality by day 5 expressed as number of mice died to the total treated at dose 22 mg/kg in exp3; 0/5; assay type: ADME, organism-based; design: dose 22 mg/kg; conditions: in vivo

## CS(=O)(=O)CS(=O)(=O)OCCCl
[1]
  Ratio: 3
Mus musculus [2]
  Median survival time: 11.2
[3]
  Ratio: 6
[4]
  Ratio: 2
[5]
  Ratio: 2
Mus musculus [6]
  Median survival time: 23.3
Mus musculus [7]
  Median survival time: 13
[8]
  Ratio: 55
Mus musculus [9]
  Median survival time: 18
Mus musculus [10]
  Change in weight: -1.2
Mus musculus [11]
  Change in weight: -3.4
Mus musculus [12]
  Median survival time: 11.1
Mus musculus [13]
  Change in weight: -3.1
Mus musculus [14]
  Change in weight: -1.3
Mus musculus [15]
  T-C: -4 g
Mus musculus [16]
  Median survival time: 10.7
Mus musculus [17]
  Median survival time: 13
Mus musculus [18]
  Median survival time: 11.2
Mus musculus [19]
  Median survival time: 10.7
[20]
  Ratio: Toxic
Mus musculus [21]
  Median survival time: 6
Mus musculus [22]
  Median survival time: 22.3
Mus musculus [23]
  Mortality: 6
Mus musculus [24]
  Median survival time: 12
Mus musculus [25]
  Median survival time: 25.7
Mus musculus [26]
  Mortality: 1
Mus musculus [27]
  Change in weight: -2.2
Mus musculus [28]
  Median survival time: 11.2
[29]
  Ratio: 209
Mus musculus [30]
  Mortality: 0
Mus musculus [31]
  Median survival time: 13
Mus musculus [32]
  Mortality: 0
Mus musculus [33]
  Mortality: 0
Mus musculus [34]
  Median survival time: 11
[35]
  Ratio: 225
Mus musculus [36]
  Median survival time: 16
Mus musculus [37]
  Median survival time: 22
Mus musculus [38]
  Mortality: 0
[39]
  Ratio: 160
Mus musculus [40]
  Mortality: 0
Mus musculus [41]
  Mortality: 0
